Measurements collected from several papers.
Lines come from different studies, so protocols differ.
Target: Serine/threonine-protein kinase MARK1 (MARK1, Homo sapiens, UniProt Q9P0L2)

| SMILES | test | setting | measurement | result |
| --- | --- | --- | --- | --- |
| Cc1nn(C)cc1-c1nc2c(N3CCN(Cc4ccc(Cl)cc4)CC3)c(Cl)cnc2[nH]1 | binding, competition with immobilised ligand | 1 µM | remaining binding | 78% |
| COc1ncccc1-c1cnn2ccc(N3CCN(C(=O)OC(C)C)CC3)nc12 | binding, competition with immobilised ligand | 1 µM | remaining binding | 100% |
| CC(C)(C)c1cc(C=C(C#N)C#N)cc(Br)c1O | enzyme activity, inhibitor | 0.5 µM | remaining activity | 98.8% |
| Cn1cc(-c2cc(F)cc(N3CCn4c(cc5c4CCCC5)C3=O)c2CO)cc(Nc2ccc(N3CCN(C4COC4)CC3)cn2)c1=O | enzyme activity, inhibitor | 0.1 µM | inhibition | 10% |
| COc1cc(Nc2ncc(F)c(Nc3ccc4c(n3)NC(=O)C(C)(C)O4)n2)cc(OC)c1OC | binding, competition with immobilised ligand | 10 µM | inhibition | 94% |
| N#CC1(c2ccccn2)CCN(Cc2cc(C(=O)O)c(=O)n3ccccc23)CC1 | cell-free assay, competition with immobilised ligand | 1 µM | remaining binding | 94% |
| Nc1ncc(-c2nc(N3CCOCC3)nc(N3CCOCC3)n2)c(C(F)F)n1 | binding, competition with immobilised ligand | 10 µM | remaining binding | 88% |
| O=c1[nH]c2ccccc2n1C1CCN(Cc2ccc(-c3[nH]c4cc5ncnc5cc4nc3-c3ccccc3)cc2)CC1 | cell-free assay | 0.5 µM | remaining signal | 104% |
| C#Cc1n[nH]c2c(-c3cn([C@@H](C)c4ccccn4)c(=O)[nH]c3=O)cc(F)cc12 | enzyme activity, inhibitor | 0.1 µM | inhibition | 4.9% |
| Cn1cc(-c2cccc(N3CCc4c(sc5c4CC(C)(C)C5)C3=O)c2CO)cc(Nc2ccncn2)c1=O | enzyme activity, inhibitor | 1 µM | inhibition | 1% |
| Cn1cncc1[C@@](O)(COc1ccc(C#N)cc1-c1ccc(OC(F)(F)F)cc1)c1ccc(C#N)cc1 | cell-free assay, competition with immobilised ligand | 1 µM | remaining binding | 100% |
| C#Cc1n[nH]c2c(-c3cn([C@@H](C)c4ccccc4)c(=O)[nH]c3=O)cc(F)cc12 | enzyme activity, inhibitor | 0.1 µM | inhibition | 4.1% |
